Activity calls are given as the source filed them. The calls are words filed in the database; no cut-off is given here.
What was measured:
[1] = molecular target: T1, Muscarinic acetylcholine receptor M1 (Homo sapiens) (UniProt P11229); test: Positive allosteric modulation at human muscarinic M1 receptor expressing CHO cells assessed as potentiation of acetylcholine-induced calcium mobilization by FLIPR assay; format: functional, cell-based
T1 sequence (whole entry): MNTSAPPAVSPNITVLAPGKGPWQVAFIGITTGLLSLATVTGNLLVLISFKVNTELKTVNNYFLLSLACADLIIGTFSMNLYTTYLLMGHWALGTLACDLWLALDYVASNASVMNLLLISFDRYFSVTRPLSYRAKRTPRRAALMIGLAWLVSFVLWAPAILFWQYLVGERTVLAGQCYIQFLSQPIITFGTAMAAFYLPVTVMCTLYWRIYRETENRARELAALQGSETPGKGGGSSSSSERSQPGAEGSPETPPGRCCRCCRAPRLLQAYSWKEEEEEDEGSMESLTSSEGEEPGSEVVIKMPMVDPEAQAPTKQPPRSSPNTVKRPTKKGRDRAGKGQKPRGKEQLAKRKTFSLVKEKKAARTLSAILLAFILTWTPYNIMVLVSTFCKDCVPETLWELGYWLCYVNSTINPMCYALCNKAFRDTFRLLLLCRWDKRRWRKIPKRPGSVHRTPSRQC
How it was run: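 CHO cells expressing human M1 receptor. Inflection point determined in the presence of an EC20 concentration of acetylcholine. Mean of at least two experiments; interassay variability ±30%.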

[2] = tested on: Mus musculus; test: Antiamnesic activity against in contextual fear conditioning B6SJL mouse modle assessed as reversal of scopolamine-induced episodic memory deficit in at 10 mg/kg; format: functional, organism-based; parameters: dose 10 mg/kg
How it was run: (§1)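 Contextual fear conditioning model of episodic memory in B6SJL mice; scopolamine-induced deficit; test agents given at 3, 10 and 30 mpk; read-out is reversal of the scopolamine deficit.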

[3] = Plasma protein binding in rat; format: ADME, cell-free; conditions: read-out: PPB (converted)
[4] = Plasma protein binding in human; format: ADME, cell-free; conditions: read-out: PPB (converted)
[5] = Distribution coefficient, log D of the compound; format: physicochemical; conditions: octanol/water
[6] = molecular target: T1, Muscarinic acetylcholine receptor M1 (Homo sapiens); test: Positive allosteric modulation at human muscarinic M1 receptor expressing CHO cells assessed as potentiation of acetylcholine-induced calcium mobilization at 0.1 to 1 uM by FLIPR assay; format: functional, cell-based
How it was run: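 Human M1-expressing CHO cells; calcium mobilization read-out. Acetylcholine dose–response curves run with modulator at rising concentrations from 0.1 to 1 μM; fold potentiation taken from the leftward shift of the curve.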

[7] = tested on: Brain; test: Drug uptake in Sprague-Dawley rat brain at 10 mg/kg, po; format: ADME, organism-based; parameters: dose 10 mg/kg, route oral; conditions: in vivo, read-out: Drug uptake
How it was run: (§2)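 Sprague-Dawley rats dosed orally at 10 mg/kg in 0.5% methocel. Drug levels measured by bioanalysis of plasma, brain and CSF; brain/plasma ratio derived from these. Interanimal variability under 20%.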

[8] = tested on: Mus musculus; test: Antiamnesic activity against in contextual fear conditioning B6SJL mouse modle assessed as reversal of scopolamine-induced episodic memory deficit in at 3 mg/kg; format: functional, organism-based; parameters: dose 3 mg/kg; how it was run: as §1
[9] = Ratio of drug uptake in CSF to fraction unbound in plasma in rat; format: ADME, cell-free
How it was run: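 Sprague-Dawley rats, oral 10 mg/kg in 0.5% methocel. CSF level divided by unbound plasma level, with unbound plasma derived using rat plasma protein binding values.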

[10] = tested on: Plasma; test: Plasma concentration in Sprague-Dawley rat at 10 mg/kg, po; format: ADME, organism-based; parameters: dose 10 mg/kg, route oral; conditions: in vivo; how it was run: as §2
[11] = Drug uptake in Sprague-Dawley rat CSF at 10 mg/kg, po; format: ADME, organism-based, Cerebrospinal fluid; parameters: dose 10 mg/kg, route oral; conditions: in vivo, read-out: Drug uptake; how it was run: as §2
[12] = Ratio of drug uptake in brain to plasma in Sprague-Dawley rat at 10 mg/kg, po; format: ADME, organism-based; parameters: dose 10 mg/kg, route oral; conditions: read-out: BPR; how it was run: as §2
[13] = tested on: Plasma; test: Plasma concentration in B6SJL mouse at 30 mg/kg; format: ADME, organism-based; parameters: dose 30 mg/kg; conditions: in vivo
How it was run: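 Plasma drug levels in B6SJL mice measured after 30 mpk dosing in the contextual fear conditioning study.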

[14] = tested on: Mus musculus; test: Antiamnesic activity against in contextual fear conditioning B6SJL mouse modle assessed as reversal of scopolamine-induced episodic memory deficit in at 30 mg/kg; format: functional, organism-based; parameters: dose 30 mg/kg; how it was run: as §1
[15] = molecular target: Voltage-gated inwardly rectifying potassium channel KCNH2 (Homo sapiens, UniProt Q12809); test: Binding affinity to human ERG at <1 uM
Sequence of Voltage-gated inwardly rectifying potassium channel KCNH2 (Q12809 whole entry): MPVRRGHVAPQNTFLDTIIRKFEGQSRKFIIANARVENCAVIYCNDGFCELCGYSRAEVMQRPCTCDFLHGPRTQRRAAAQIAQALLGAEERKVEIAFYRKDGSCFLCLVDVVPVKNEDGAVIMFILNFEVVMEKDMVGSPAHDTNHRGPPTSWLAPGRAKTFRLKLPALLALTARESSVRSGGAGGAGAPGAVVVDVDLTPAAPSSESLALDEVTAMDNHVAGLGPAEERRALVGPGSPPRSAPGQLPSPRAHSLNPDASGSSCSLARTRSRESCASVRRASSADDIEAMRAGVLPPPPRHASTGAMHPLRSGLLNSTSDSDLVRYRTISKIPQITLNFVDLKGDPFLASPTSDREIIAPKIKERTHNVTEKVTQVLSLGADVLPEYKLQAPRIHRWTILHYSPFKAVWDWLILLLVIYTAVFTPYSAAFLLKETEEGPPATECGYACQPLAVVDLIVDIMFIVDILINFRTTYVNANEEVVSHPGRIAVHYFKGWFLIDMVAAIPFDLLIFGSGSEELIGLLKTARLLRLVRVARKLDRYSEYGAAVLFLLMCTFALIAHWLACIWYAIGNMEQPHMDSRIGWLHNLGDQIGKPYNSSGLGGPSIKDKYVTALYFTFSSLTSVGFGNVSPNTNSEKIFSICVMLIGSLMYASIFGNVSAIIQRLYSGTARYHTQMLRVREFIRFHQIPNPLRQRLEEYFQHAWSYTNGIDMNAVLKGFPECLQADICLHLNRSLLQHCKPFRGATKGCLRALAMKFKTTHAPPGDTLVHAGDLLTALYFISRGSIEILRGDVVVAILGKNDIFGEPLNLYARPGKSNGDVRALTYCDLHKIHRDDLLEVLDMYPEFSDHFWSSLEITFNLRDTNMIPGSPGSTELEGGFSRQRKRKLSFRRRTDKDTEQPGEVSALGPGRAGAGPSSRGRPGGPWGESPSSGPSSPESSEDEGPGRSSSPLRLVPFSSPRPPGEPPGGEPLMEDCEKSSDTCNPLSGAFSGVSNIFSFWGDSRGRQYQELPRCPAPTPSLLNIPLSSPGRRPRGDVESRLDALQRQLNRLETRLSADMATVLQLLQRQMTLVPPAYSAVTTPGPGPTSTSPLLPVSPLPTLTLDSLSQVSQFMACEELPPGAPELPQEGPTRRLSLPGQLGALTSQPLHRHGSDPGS

Row | Compound | IP [1] [µM] | other results
1 | O=C(O)c1cc(CN2CCc3ncccc3C2)c2ccccn2c1=O | 0.83 | 
2 | O=C(O)c1cc(CN2CCc3ccccc3C2c2cccs2)c2ccccn2c1=O (stereo unspecified) | 0.6 | 
3 | O=C(O)c1cc(CN2CCc3cc(Cl)ccc3C2)c2ccccn2c1=O | 0.33 | Activity [2]: inactive; fraction unbound [3]: 0.04; fraction unbound [4]: 0.02; logD [5]: 2.37; Activity [6]: Active; concentration [7]: 3690 nM; Activity [8]: inactive; Ratio [9]: 0.63; concentration [10]: 4240 nM; concentration [11]: 86 nM; Kp [12]: 0.86; concentration [13]: 16000 nM; Activity [14]: inactive
4 | O=C(O)c1cc(CN2CCc3cc(Br)ccc3C2)c2ccccn2c1=O | 0.63 | 
5 | O=C(O)c1cc(CN2CCC(c3ccc(Br)cc3)CC2)c2ccccn2c1=O | 1.2 | 
6 | O=C(O)c1cc(CN2CCC(c3ncccn3)CC2)c2ccccn2c1=O | 13 | 
7 | Cn1c(C2CCN(Cc3cc(C(=O)O)c(=O)n4ccccc34)CC2)nc2ccccc21 | 30 | 
8 | O=C(O)c1cc(CN2CCC(c3ccc(Cl)cc3)CC2)c2ccccn2c1=O | 0.77 | 
9 | O=C(O)c1cc(CN2CCc3cc(F)ccc3C2)c2ccccn2c1=O | 0.78 | 
10 | O=C(O)c1cc(CN2CCC(c3cncnc3)CC2)c2ccccn2c1=O | 7 | 
11 | O=C(O)c1cc(CN2CCc3ncncc3C2)c2ccccn2c1=O | 1.8 | 
12 | O=C(O)c1cc(CN2CCc3c(Cl)cccc3C2)c2ccccn2c1=O | 0.85 | 
13 | O=C(O)c1cc(CN2CCc3cc(-c4ccncc4)ccc3C2)c2ccccn2c1=O | 0.39 | 
14 | O=C(O)c1cc(CN2CCC(n3cccn3)CC2)c2ccccn2c1=O | 0.78 | 
15 | O=C(O)c1cc(CN2CCc3cnccc3C2)c2ccccn2c1=O | 0.9 | 
16 | O=C(O)c1cc(CN2CCC(c3cccnc3F)CC2)c2ccccn2c1=O | 0.84 | 
17 | O=C(O)c1cc(CN2CCC(n3cnc4ccccc43)CC2)c2ccccn2c1=O | 0.55 | fraction unbound [3]: 0.24; fraction unbound [4]: 0.21; logD [5]: 0.92
18 | O=C(O)c1cn(Cc2ccc3ccccc3c2)c2ccccc2c1=O | 0.08 | 
19 | CCOC(=O)C1Cc2ccccc2CN1Cc1cc(C(=O)O)c(=O)n2ccccc12 (stereo unspecified) | > 100 | 
20 | O=C(O)c1cc(CN2CCC(c3cccc(F)c3)CC2)c2ccccn2c1=O | 1.5 | 
21 | O=C(O)c1cc(CN2CCc3ccccc3C2C2CCCCC2)c2ccccn2c1=O (stereo unspecified) | > 100 | 
22 | O=C(O)c1cc(CN2CCc3ccccc3C2)c2ccccn2c1=O | 1.7 | 
23 | N#Cc1ccc(N2CCN(Cc3cc(C(=O)O)c(=O)n4ccccc34)CC2)cc1 | 0.52 | Ratio [9]: 0.42
24 | O=C(O)c1cc(CN2CCC(n3ccnc3)CC2)c2ccccn2c1=O | 1.9 | 
25 | O=C(O)c1cc(CN2CCC(c3cccc(F)n3)CC2)c2ccccn2c1=O | 2.2 | 
26 | O=C(O)c1cc(CN2CCc3ccccc3C2c2ccccc2F)c2ccccn2c1=O (stereo unspecified) | 0.15 | 
27 | N#Cc1ccc2c(c1)CCN(Cc1cc(C(=O)O)c(=O)n3ccccc13)C2 | 0.61 | 

Row | Compound | IP [1] [µM] | other results
28 | O=C(O)c1cc(CN2CCC(c3ccncc3)CC2)c2ccccn2c1=O | 0.95 | 
29 | Cc1ccc2c(c1)CCN(Cc1cc(C(=O)O)c(=O)n3ccccc13)C2 | 1.1 | 
30 | O=C(O)c1cc(CN2CCc3ccccc3C2c2ccncc2)c2ccccn2c1=O (stereo unspecified) | 0.053 | fraction unbound [3]: 0.06; fraction unbound [4]: 0.04; concentration [7]: 1340 nM; Ratio [9]: 0.37; concentration [10]: 9780 nM; concentration [11]: 230 nM; Kp [12]: 0.14; Activity [15]: Active
31 | O=C(O)c1cc(CN2CCC(c3cccc(Cl)c3)CC2)c2ccccn2c1=O | 0.91 | 
32 | O=C(O)c1cc(CN2CCC(c3ccccc3F)CC2)c2ccccn2c1=O | 1.7 | 
33 | O=C(O)c1cc(CN2CCC(c3ccncn3)CC2)c2ccccn2c1=O | 4.3 | 
34 | O=C(O)c1cc(CN2CCc3cc(-c4ccccc4)ccc3C2)c2ccccn2c1=O | 0.56 | 
35 | COc1ccc(C2CCN(Cc3cc(C(=O)O)c(=O)n4ccccc34)CC2)cc1 | 4.3 | 
36 | O=C(O)c1cc(CN2CCC(n3nnc4ccccc43)CC2)c2ccccn2c1=O | 6 | 
37 | COc1ccc2c(c1)CCN(Cc1cc(C(=O)O)c(=O)n3ccccc13)C2 | 1.4 | 
38 | O=C(O)c1cc(CN2CCC(c3ccccc3)CC2)c2ccccn2c1=O | 1.3 | 
39 | O=C(O)c1cc(CN2CCc3ccccc3C2c2ccccc2)c2ccccn2c1=O (stereo unspecified) | 0.56 | 
40 | N#Cc1ccc(C2CCN(Cc3cc(C(=O)O)c(=O)n4ccccc34)CC2)cc1 | 1.3 | 
41 | O=C(O)c1cc(CN2CCC(c3ccc(F)nc3)CC2)c2ccccn2c1=O | 2.1 | 
42 | O=C(O)c1cc(CN2CCC(c3ccc(C(F)(F)F)cc3)CC2)c2ccccn2c1=O | 0.46 | 
43 | CCOC(=O)C1c2ccccc2CCN1Cc1cc(C(=O)O)c(=O)n2ccccc12 (stereo unspecified) | 0.34 | 
44 | O=C(O)c1cc(CN2CCC(c3nc4ccccc4[nH]3)CC2)c2ccccn2c1=O | 0.12 | fraction unbound [3]: 0.23; fraction unbound [4]: 0.18; concentration [10]: 132 nM
45 | O=C(O)c1cc(CN2CCC(c3cc[nH]n3)CC2)c2ccccn2c1=O | 1.5 | 
46 | O=C(O)c1cc(CN2CCc3ccc(Cl)cc3C2)c2ccccn2c1=O | 0.63 | 
47 | COC(=O)C1c2ccccc2CCN1Cc1cc(C(=O)O)c(=O)n2ccccc12 (stereo unspecified) | 1.7 | 
48 | CSc1ccc2c(c1)CCN(Cc1cc(C(=O)O)c(=O)n3ccccc13)C2 | > 10 | 
49 | O=C(O)c1cc(CN2CCC(n3ccnn3)CC2)c2ccccn2c1=O | 1.7 | 
50 | O=C(O)c1cc(CN2CCC(c3cnccn3)CC2)c2ccccn2c1=O | 11 | 
51 | CCOC(=O)C1CN(Cc2cc(C(=O)O)c(=O)n3ccccc23)Cc2ccccc21 (stereo unspecified) | 3.6 | 
52 | O=C(O)c1cc(CN2CCC(c3ccc(F)cc3)CC2)c2ccccn2c1=O | 1.7 | 
53 | O=C(O)c1cc(CN2CCc3ccncc3C2)c2ccccn2c1=O | 1.7 | 
